Assay results pooled from the literature.
Lines come from different studies, so protocols differ.
Target: Cytochrome P450 1A2 (CYP1A2, Homo sapiens, UniProt P05177)
Read-out: enzyme activity
Action: inhibitor

For `C[C@H]1CN(c2n[nH]c3nc(N[C@H]4CC[C@H](NS(=O)(=O)CCC(F)(F)F)CC4)ncc23)CCO1`, the IC50 was > 100 µM.
The IC50 of `C=CC(=O)Nc1cc(Nc2nccc(Nc3cc(Cl)c(F)cc3C(C)(C)O)n2)c(OC)cc1N1CC[C@@H](N(C)C)C1` is reported as > 30 µM (human, liver microsomes).
`CCCN(CCC)CCc1cccc2c1CC(=O)N2` has an IC50 of 540 µM (fluorescence).
`C#Cc1ccc2cc(-c3ccccc3)c(=O)oc2c1` has a Ki of 2.97 µM (6 min, pH 7.6).
With `Nc1nc(N)c2nc(CNc3cccc4ccccc34)cnc2n1` the IC50 was 72.4 µM (luciferase).
The Ki of `C#Cc1cccc(-c2cc(=O)c3ccccc3o2)c1` is reported as 0.8 µM (6 min, pH 7.6).
`Cc1cc(C)c2c(c1)[C@@H](N(Cc1cc(C(F)(F)F)cc(C(F)(F)F)c1)c1nnn(C)n1)CCCN2C[C@H]1CC[C@H](C(=O)O)CC1` has a Ki of 7.1 µM (human, liver microsomes; pH 7.4).
`CCCCCNC(=N)N/N=C/c1c[nH]c2ccc(OC)cc12` gave an IC50 of 347 µM (fluorescence).
The IC50 of `NS(=O)(=O)NCCNc1nonc1C(=NO)Nc1ccc(F)c(Br)c1` is reported as > 10 µM (fluorescence).
The IC50 of `Cc1ccc2nc(-c3ccccc3)c(CNc3ccc(F)cc3)n2c1` is reported as 1.8 µM.
With `CC1=CC(=O)C(C(C)C)=CC1=O` the IC50 was 557 µM (fluorescence; pH 7.4).
`COc1ccc2cc3[n+](cc2c1OC)CCc1cc2c(cc1-3)OCO2` has an IC50 of > 10 µM.
